Results: ChEMBL document CHEMBL3407422, “2-(2-oxo-morpholin-3-yl)-acetamide derivatives as broad-spectrum antifungal agents” (J Med Chem, 2015)
Converted amounts (≈) assume the structure as drawn. The source made the active and inactive calls. The calls are words filed in the database; no cut-off is given here.

Assays:
Candida albicans [1] = assay: Antifungal activity against Candida albicans SC5314 after 24 hrs; format: functional
Method in brief: (§1)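 Overnight YPD cultures diluted in PBS (1/200 for C. albicans, 1/400 for C. glabrata). Cells treated with compound, or 2.5% DMSO as solvent control, for 24 h at 37 °C. CFUs then counted; MFC is the concentration giving 99% killing of the inoculum.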

Nakaseomyces glabratus = assay: Antifungal activity against Candida glabrata BG2 after 24 hrs; format: functional; method in brief: as §1
Aspergillus fumigatus = assay: Antifungal activity against Aspergillus fumigatus CBS 117202 after 24 hrs by two-fold dilution method; format: functional; settings: CBS 117202, 24 h
Method in brief: (§2)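 Spores at 2×10^4 spores/mL in potato dextrose broth, incubated with a 2-fold compound dilution series for 24 h at 25 °C. Growth read by microspectrophotometry of the liquid cultures. MIC taken as the lowest concentration inhibiting fungal growth.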

[2] = Half life in human plasma; format: ADME, cell-free
Aspergillus flavus = assay: Antifungal activity against Aspergillus flavus CBS111.45 after 24 hrs by two-fold dilution method; format: functional; settings: CBS111.45, 24 h; method in brief: as §2
[3] = test system: Trichophyton mentagrophytes; assay: Fungicidal activity against Trichophyton mentagrophytes B70554; format: functional, organism-based
Method in brief: (§3)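 Inoculum of 10^3 CFU in RPMI-MOPS added to prediluted compound, highest concentration 64 µM. Growth read by resazurin fluorescence (ex 550, em 590 nm). IC50 is 50% growth inhibition versus untreated controls. Three independent replicates.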

Trichophyton rubrum = assay: Fungicidal activity against Trichophyton rubrum B68183; format: functional, organism-based; method in brief: as §3
Microsporum canis = assay: Fungicidal activity against Microsporum canis B68128; format: functional; method in brief: as §3
Sporothrix schenckii = assay: Fungicidal activity against Sporothrix schenckii B62482; format: functional, organism-based; method in brief: as §3
[4] = Cytotoxicity against human MRC5 SV2 cells after 72 hrs by fluorescence assay; format: cell-based
Method in brief: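 MRC-5 SV2 cells (10^4/well) grown in MEM with L-glutamine, NaHCO3 and 5% FCS. Incubated with compound 72 h at 37 °C, 5% CO2, then resazurin added for 24 h. Fluorescence read at ex 530, em 590 nm.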

Candida albicans [5] = assay: Fungicidal activity against CA2 high-persister Candida albicans clinical isolate; format: functional
[6] = Kinetic solubility of the compound at pH 7.4; format: physicochemical; settings: buffer, read-out: Kinetic_solubility
[7] = Apparent permeability from apical to basolateral side in human Caco2 cells; format: ADME, cell-based; settings: Caco-2
[8] = Apparent permeability from basolateral to apical side in human Caco2 cells; format: ADME, cell-based; settings: Caco-2
[9] = Plasma protein binding in human; format: ADME, cell-free; settings: read-out: PPB (converted)
[10] = Half life in simulated gastric fluid at pH 1.2; format: ADME
Method in brief: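 Stability in simulated gastric fluid containing 800000 Units/L pepsin at pH 1.2; half-life reported.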

[11] = Half life in simulated intestinal fluid […]; format: ADME
[12] = Half life in human liver microsomes; format: ADME
[13] = Half life in mouse liver microsomes; format: ADME
hERG (KCNH2) = hERG (KCNH2) (Homo sapiens, UniProt Q12809); assay: Inhibition of human ERG channel at 10 uM
Chain of hERG (KCNH2) (Q12809 whole entry): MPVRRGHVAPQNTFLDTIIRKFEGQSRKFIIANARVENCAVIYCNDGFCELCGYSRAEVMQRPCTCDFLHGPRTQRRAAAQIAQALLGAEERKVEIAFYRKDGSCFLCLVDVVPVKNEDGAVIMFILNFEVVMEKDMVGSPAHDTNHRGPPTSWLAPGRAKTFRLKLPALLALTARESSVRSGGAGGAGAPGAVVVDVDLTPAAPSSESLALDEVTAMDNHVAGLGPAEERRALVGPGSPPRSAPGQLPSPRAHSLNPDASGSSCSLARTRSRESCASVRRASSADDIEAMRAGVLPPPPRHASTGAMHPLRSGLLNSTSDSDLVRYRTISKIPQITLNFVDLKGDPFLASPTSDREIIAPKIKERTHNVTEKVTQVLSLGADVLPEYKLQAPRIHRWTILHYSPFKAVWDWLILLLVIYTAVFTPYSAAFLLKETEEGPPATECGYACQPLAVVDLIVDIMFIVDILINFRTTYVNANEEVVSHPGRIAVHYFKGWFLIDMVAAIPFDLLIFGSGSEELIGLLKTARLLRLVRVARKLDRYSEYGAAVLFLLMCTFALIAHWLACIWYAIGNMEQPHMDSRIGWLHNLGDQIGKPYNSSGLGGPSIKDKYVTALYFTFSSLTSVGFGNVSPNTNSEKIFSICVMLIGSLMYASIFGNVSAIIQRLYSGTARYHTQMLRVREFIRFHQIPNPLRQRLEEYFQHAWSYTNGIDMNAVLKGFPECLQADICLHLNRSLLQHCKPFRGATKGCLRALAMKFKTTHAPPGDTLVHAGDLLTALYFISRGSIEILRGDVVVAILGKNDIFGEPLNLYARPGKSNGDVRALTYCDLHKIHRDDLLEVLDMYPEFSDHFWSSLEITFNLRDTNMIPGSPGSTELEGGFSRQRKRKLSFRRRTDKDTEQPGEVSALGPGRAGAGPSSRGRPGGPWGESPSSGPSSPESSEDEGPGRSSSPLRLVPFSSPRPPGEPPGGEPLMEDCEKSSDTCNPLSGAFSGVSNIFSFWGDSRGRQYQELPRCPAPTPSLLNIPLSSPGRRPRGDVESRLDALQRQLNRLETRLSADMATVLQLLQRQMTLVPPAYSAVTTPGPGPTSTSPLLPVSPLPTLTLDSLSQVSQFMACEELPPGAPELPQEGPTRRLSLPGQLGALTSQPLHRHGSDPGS

Candida albicans [14] = assay: Antifungal activity against Candida albicans SC5314 infected in BALB/c mouse assessed as reduction in reduction in fungal load in kidney at 10 mg/kg/day, ip for 5 days relative to vehicle-treated control; format: functional, organism-based
Method in brief: (§4)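 BALB/c mice given cyclophosphamide 100 mg/kg at 4 days and 24 h before infection and at 3 days after. Infected IV with 2×10^3 SC5314 cells in saline. Dosed IP daily for 5 days from 16 h post-infection, in DMSO/0.5% methylcellulose (5/95). Organs taken on day 7, homogenized and plated on BHI agar (18 h, 37 °C). CFU/g compared with vehicle.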

Candida albicans [15] = assay: Antifungal activity against Candida albicans SC5314 infected in BALB/c mouse assessed as reduction in reduction in fungal load in spleen at 10 mg/kg/day, ip for 5 days relative to vehicle-treated control; format: functional, organism-based; method in brief: as §4
Candida albicans [16] = assay: Antifungal activity against Candida albicans SC5314 infected in BALB/c mouse assessed as reduction in reduction in fungal load in liver at 10 mg/kg/day, ip for 5 days relative to vehicle-treated control; format: functional, organism-based; method in brief: as §4
Saccharomyces cerevisiae [17] = assay: Antifungal activity against Saccharomyces cerevisiae BY4741 at 12.5 to 50 ug/ml after 24 hrs by Omnilog plate reader analysis; format: functional, organism-based
Method in brief: (§5)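 S. cerevisiae BY4741 from overnight YPD culture, 1/500 final dilution, in Biolog PM22–PM25 chemical sensitivity plates (96 conditions). Compound tested at 12.5 and 50 µg/mL. Plates incubated 24 h at 37 °C in the Omnilog reader.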

Saccharomyces cerevisiae [18] = assay: Antifungal activity against Saccharomyces cerevisiae BY4741 at 12.5 to 50 ug/ml after 24 hrs by Omnilog plate reader analysis in presence of sodium cyanide; format: functional, organism-based; method in brief: as §5
Saccharomyces cerevisiae [19] = assay: Antifungal activity against Saccharomyces cerevisiae BY4741 at 12.5 to 50 ug/ml after 24 hrs by Omnilog plate reader analysis in presence of sodium thiosulfate; format: functional, organism-based; method in brief: as §5
Saccharomyces cerevisiae [20] = assay: Antifungal activity against Saccharomyces cerevisiae BY4741 at 12.5 to 50 ug/ml after 24 hrs by Omnilog plate reader analysis in presence of chlortetracycline hydrochloride; format: functional, organism-based; method in brief: as §5
Saccharomyces cerevisiae [21] = assay: Antifungal activity against Saccharomyces cerevisiae BY4741 at 12.5 to 50 ug/ml after 24 hrs by Omnilog plate reader analysis in presence of potassium chromate; format: functional, organism-based; method in brief: as §5
Saccharomyces cerevisiae [22] = assay: Antifungal activity against Saccharomyces cerevisiae BY4741 at 12.5 to 50 ug/ml after 24 hrs by Omnilog plate reader analysis in presence of monothioglycerol; format: functional, organism-based; method in brief: as §5
CYP1A2 = molecular target: T1, CYP1A2 (Homo sapiens, UniProt P05177); assay: Inhibition of CYP1A2 (unknown origin) at 10 uM; format: ADME
T1 sequence (P05177 whole entry): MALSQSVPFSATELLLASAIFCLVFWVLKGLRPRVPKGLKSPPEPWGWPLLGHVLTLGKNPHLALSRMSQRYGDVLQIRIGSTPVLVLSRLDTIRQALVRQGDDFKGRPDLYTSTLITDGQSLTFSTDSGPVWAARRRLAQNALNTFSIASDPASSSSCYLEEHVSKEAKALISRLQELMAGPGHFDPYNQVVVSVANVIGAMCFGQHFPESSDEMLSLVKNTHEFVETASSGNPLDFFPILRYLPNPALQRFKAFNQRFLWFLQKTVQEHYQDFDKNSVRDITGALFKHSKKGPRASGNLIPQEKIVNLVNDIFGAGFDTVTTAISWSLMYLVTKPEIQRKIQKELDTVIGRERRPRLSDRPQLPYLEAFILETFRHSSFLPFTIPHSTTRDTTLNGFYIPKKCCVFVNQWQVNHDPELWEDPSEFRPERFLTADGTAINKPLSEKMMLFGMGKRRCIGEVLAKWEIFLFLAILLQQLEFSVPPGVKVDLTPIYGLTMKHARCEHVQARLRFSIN

CYP2C9 = CYP2C9 (Homo sapiens, UniProt P11712); assay: Inhibition of CYP2C9 (unknown origin) at 10 uM; format: ADME
Chain of CYP2C9 (P11712 whole entry): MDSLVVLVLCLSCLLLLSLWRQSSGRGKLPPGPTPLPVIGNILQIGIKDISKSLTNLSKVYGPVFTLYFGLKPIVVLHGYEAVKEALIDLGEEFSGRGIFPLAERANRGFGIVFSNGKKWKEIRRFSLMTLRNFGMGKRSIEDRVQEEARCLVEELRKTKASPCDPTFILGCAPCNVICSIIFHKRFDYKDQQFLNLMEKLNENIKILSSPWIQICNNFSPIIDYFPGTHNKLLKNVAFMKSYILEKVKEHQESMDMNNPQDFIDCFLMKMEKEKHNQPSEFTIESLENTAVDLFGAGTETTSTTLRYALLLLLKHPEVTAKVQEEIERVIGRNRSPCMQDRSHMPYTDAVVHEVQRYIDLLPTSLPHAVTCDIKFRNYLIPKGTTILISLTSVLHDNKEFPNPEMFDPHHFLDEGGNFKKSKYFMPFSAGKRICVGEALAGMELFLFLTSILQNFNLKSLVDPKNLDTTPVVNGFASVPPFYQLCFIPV

CYP2C19 = CYP2C19 (Homo sapiens, UniProt P33261); assay: Inhibition of CYP2C19 (unknown origin) at 10 uM; format: ADME
Chain of CYP2C19 (P33261 whole entry): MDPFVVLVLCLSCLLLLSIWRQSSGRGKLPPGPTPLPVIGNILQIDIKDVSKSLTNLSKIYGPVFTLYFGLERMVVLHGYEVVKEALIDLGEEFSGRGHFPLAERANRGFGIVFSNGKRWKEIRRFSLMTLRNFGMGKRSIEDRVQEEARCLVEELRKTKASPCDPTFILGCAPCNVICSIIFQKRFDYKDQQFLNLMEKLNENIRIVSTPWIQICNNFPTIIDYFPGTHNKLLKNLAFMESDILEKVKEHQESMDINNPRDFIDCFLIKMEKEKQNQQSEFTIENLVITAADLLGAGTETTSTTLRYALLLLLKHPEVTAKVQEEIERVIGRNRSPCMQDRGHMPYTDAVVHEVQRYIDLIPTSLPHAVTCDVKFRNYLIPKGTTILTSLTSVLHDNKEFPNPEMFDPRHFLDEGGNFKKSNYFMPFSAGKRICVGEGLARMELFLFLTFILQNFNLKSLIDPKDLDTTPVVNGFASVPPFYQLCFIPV

CYP2D6 = CYP2D6 (Homo sapiens, UniProt P10635); assay: Inhibition of CYP2D6 (unknown origin) at 10 uM; format: ADME
Chain of CYP2D6 (P10635 whole entry): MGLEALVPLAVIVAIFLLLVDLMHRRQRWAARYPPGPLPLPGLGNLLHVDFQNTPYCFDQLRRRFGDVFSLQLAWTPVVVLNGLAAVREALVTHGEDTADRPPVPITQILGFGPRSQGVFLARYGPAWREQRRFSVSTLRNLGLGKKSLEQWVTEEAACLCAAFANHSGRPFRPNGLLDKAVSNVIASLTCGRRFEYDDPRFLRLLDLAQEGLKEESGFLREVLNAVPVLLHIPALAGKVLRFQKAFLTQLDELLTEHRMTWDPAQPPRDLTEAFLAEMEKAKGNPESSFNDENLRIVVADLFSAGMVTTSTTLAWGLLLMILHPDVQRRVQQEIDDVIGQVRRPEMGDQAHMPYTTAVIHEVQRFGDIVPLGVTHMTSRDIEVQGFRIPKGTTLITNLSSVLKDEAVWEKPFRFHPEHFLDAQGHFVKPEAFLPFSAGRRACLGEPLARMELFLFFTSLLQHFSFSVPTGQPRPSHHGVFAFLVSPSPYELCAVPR

CYP3A4 = CYP3A4 (Homo sapiens, UniProt P08684); assay: Inhibition of CYP3A4 (unknown origin) at 10 uM; format: ADME
Chain of CYP3A4 (P08684 whole entry): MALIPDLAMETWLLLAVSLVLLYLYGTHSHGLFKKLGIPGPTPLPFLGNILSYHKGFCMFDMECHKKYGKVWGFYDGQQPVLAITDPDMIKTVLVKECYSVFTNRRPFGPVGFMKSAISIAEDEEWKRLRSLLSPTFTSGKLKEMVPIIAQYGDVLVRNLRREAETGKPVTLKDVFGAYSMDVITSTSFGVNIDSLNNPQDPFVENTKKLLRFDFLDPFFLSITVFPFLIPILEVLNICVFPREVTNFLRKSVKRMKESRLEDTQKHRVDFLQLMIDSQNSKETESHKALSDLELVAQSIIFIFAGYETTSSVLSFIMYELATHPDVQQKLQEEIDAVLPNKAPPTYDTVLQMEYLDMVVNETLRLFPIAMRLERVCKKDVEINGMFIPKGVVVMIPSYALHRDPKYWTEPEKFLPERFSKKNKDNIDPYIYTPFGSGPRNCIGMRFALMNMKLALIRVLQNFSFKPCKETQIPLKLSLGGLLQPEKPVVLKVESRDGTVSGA

[23] = Drug metabolism in mouse liver microsomes at 10 uM after 90 mins by LC-MS/MS analysis; format: ADME; settings: 1.5 h

SMILES | MFC99 (Candida albicans [1]) [µg/mL] | MFC99 (Nakaseomyces glabratus) [µg/mL] | MIC (Aspergillus fumigatus) [µg/mL] | half-life [2] [min] | MIC (Aspergillus flavus) [µg/mL] | IC50 [3] [µg/mL] | IC50 (Trichophyton rubrum) [µg/mL] | IC50 (Microsporum canis) [µg/mL] | IC50 (Sporothrix schenckii) [µg/mL] | CC50 at 72 h [4] [µg/mL] | solubility kinetic [6] [µM] | Papp A→B [7] [×10⁻⁶ cm/s] | Papp B→A [8] [×10⁻⁶ cm/s] | fraction unbound [9] | half-life [10] [min] | half-life [11] [min] | half-life [12] [min] | half-life [13] [min] | inhibition at 10 µM (hERG (KCNH2)) [%] | Activity (Candida albicans [14]) | further results
CCN1CC(C)(C)OC(=O)C1CC(=O)NCc1cccc(-c2ccccc2)c1 (stereo not given) | 12.5 (≈ 32.9 µM) | 12.5 (≈ 32.9 µM) | ≤ 3.1 | > 240 | 25 (≈ 65.7 µM) | 3 (≈ 7.88 µM) | 0.7 (≈ 1.84 µM) | 2.4 (≈ 6.31 µM) | 2.7 (≈ 7.1 µM) | > 20 | 50 (≈ 19 µg/mL) | 22 | 13 | 0.003 | > 240 | 223 | 6 | 1 | 25.5 | Active | MFC (Candida albicans [5]): 12.5 µg/mL (≈ 32.9 µM); Activity (Candida albicans [15]): Active; Activity (Candida albicans [16]): Active; Activity (Saccharomyces cerevisiae [17]): Active; Activity (Saccharomyces cerevisiae [18]): inactive; Activity (Saccharomyces cerevisiae [19]): inactive; Activity (Saccharomyces cerevisiae [20]): inactive; Activity (Saccharomyces cerevisiae [21]): inactive; Activity (Saccharomyces cerevisiae [22]): inactive
CCN1CC(C)(C)OC(=O)C1CC(=O)Nc1ccc(C(C)C)cc1 (stereo not given) | 12.5 (≈ 37.6 µM) | 25 (≈ 75.2 µM) | 1.6 (≈ 4.81 µM) | > 240 | 12.5 (≈ 37.6 µM) | 10.6 (≈ 31.9 µM) | 6.3 (≈ 19 µM) | 6.6 (≈ 19.9 µM) | 11.8 (≈ 35.5 µM) | > 20 | 50 (≈ 16.6 µg/mL) | 65 | 35 | 0.061 | > 240 | > 240 | 29 | 6 | 11 | Active | inhibition at 10 µM (CYP1A2): < 40%; inhibition at 10 µM (CYP2C9): < 40%; inhibition at 10 µM (CYP2C19): < 40%; inhibition at 10 µM (CYP2D6): < 40%; inhibition at 10 µM (CYP3A4): < 40%; Drug metabolism [23]: metabolite_detected
